Results reported in ChEMBL document CHEMBL1139413, “Discovery of the first potent and orally efficacious agonist of the orphan G-protein coupled receptor 119” (J Med Chem, 2008).
pEC50, pIC50: −log10 of the molar value.

Columns and labels:
[1] = molecular target: T1, Glucose-dependent insulinotropic receptor (Homo sapiens, UniProt Q8TDV5); assay: Agonist activity at […] transfected in Xenopus dermal melanophore assessed as dispersion of melatonin-induced pigmentation; format: functional
T1 sequence (Q8TDV5 whole entry): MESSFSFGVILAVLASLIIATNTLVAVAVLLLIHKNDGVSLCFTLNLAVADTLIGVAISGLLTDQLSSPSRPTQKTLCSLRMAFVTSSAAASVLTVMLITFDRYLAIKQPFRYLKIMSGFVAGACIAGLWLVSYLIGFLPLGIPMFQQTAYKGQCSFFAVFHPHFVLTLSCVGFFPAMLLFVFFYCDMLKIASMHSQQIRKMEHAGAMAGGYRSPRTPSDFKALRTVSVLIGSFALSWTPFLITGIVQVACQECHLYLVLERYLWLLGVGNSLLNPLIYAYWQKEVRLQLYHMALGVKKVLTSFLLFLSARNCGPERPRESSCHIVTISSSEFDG
Summary of the method: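 Cultured Xenopus dermal melanophores transiently transfected with GPR119 plasmid, plated in 384-well format. At 48 h post-transfection, pigment aggregated with melatonin (10nM, 1 h), then compounds applied for 1 h. Pigment dispersion read as absorbance (light transmission) to build concentration-response curves; EC50 with log SD, number of determinations given.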

[2] = molecular target: T1, Glucose-dependent insulinotropic receptor; assay: Inverse agonist activity at GPR119 expressed in HEK293 cells assessed as cAMP level by flash plate assay; format: functional, cell-based
Summary of the method: (§1)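 HEK293 cells transiently transfected with GPR119; crude plasma membranes prepared 48 h post-transfection. Membrane adenylyl cyclase read by FlashPlate cAMP kit: 15 µg membrane protein, 60 min at room temperature in 20 mM HEPES pH 7.4 with 10 µM GTP, 0.1 mM ATP, 500 µM IBMX, 10 mM phosphocreatine, creatine phosphokinase. cAMP from on-plate standard curve; usually n = 1 or 2.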

[3] = molecular target: T1, Glucose-dependent insulinotropic receptor; assay: Agonist activity at GPR119 expressed in HEK293 cells assessed as cAMP level by flash plate assay; format: functional, cell-based; summary of the method: as §1

Row | SMILES | pEC50 [1] | further results
1 | CS(=O)(=O)c1ccc(Nc2ncnc(N3CCC(c4nc(-c5cccc(C(F)(F)F)c5)no4)CC3)c2[N+](=O)[O-])cc1 | 7.62 | –
2 | CC(C)c1noc(C2CCN(c3ncnc(Nc4ccc(S(C)(=O)=O)c(F)c4)c3[N+](=O)[O-])CC2)n1 | 8.47 | –
3 | CCOC(=O)C1CCN(c2ncnc(Oc3ccc(OCCOC)cc3)c2[N+](=O)[O-])CC1 | – | pIC50 [2]: 6.30
4 | CCOC(=O)C1CCN(c2ncnc(Oc3ccc(S(C)(=O)=O)cc3)c2[N+](=O)[O-])CC1 | – | pEC50 [3]: 5.72
5 | CC(C)c1noc(C2CCN(c3ncnc(Nc4ccc(S(C)(=O)=O)cc4)c3[N+](=O)[O-])CC2)n1 | 8.24 | –
6 | CC(C)c1nc(C2CCN(c3ncnc(Nc4ccc(S(=O)(=O)C(C)C)cc4F)c3[N+](=O)[O-])CC2)[o+][n-]1 | 8.10 | –
7 | CC(C)(C)c1noc(C2CCN(c3ncnc(Nc4ccc(S(C)(=O)=O)cc4)c3[N+](=O)[O-])CC2)n1 | 8.82 | –
8 | CCS(=O)(=O)c1ccc(Nc2ncnc(N3CCC(c4nc(C(C)C)[n-][o+]4)CC3)c2[N+](=O)[O-])c(F)c1 | 8.15 | –
9 | CCOC(=O)C1CCN(c2ncnc(Oc3ccc(C(=O)CC(=O)OC)cc3)c2[N+](=O)[O-])CC1 | – | pEC50 [3]: 6.00
10 | CCOC(=O)C1CCN(c2ncnc(Oc3ccc(S(N)(=O)=O)cc3)c2[N+](=O)[O-])CC1 | – | pEC50 [3]: 5.52
11 | CCOC(=O)C1CCN(c2ncnc(Oc3ccc(Br)cc3)c2[N+](=O)[O-])CC1 | – | pIC50 [2]: 7.30
12 | CCOC(=O)C1CCN(c2ncnc(Oc3ccc(-n4cncn4)cc3)c2[N+](=O)[O-])CC1 | – | pEC50 [3]: 5.60
13 | CS(=O)(=O)c1ccc(Nc2ncnc(N3CCC(c4nc(-c5cccnc5)[n-][o+]4)CC3)c2[N+](=O)[O-])cc1 | 6.18 | –
14 | Cc1noc(C2CCN(c3ncnc(Nc4ccc(S(C)(=O)=O)cc4)c3[N+](=O)[O-])CC2)n1 | 6.59 | –
